Measurements published in ChEMBL document CHEMBL6134795, “Mannich reaction mediated derivatization of chromones and their biological evaluations as putative multipotent ligands for the treatment of Alzheimer's disease” (RSC Med Chem, 2024).

Key:
[1] = molecular target: T1, Cholinesterase (Homo sapiens, UniProt P06276); assay: Inhibition of recombinant BuChE (unknown origin) using BTCI as substrate at 20 uM preincubated for 30 mins followed by substrate addition by TECAN multiplate reader analysis relative to control
T1 sequence (P06276 whole entry): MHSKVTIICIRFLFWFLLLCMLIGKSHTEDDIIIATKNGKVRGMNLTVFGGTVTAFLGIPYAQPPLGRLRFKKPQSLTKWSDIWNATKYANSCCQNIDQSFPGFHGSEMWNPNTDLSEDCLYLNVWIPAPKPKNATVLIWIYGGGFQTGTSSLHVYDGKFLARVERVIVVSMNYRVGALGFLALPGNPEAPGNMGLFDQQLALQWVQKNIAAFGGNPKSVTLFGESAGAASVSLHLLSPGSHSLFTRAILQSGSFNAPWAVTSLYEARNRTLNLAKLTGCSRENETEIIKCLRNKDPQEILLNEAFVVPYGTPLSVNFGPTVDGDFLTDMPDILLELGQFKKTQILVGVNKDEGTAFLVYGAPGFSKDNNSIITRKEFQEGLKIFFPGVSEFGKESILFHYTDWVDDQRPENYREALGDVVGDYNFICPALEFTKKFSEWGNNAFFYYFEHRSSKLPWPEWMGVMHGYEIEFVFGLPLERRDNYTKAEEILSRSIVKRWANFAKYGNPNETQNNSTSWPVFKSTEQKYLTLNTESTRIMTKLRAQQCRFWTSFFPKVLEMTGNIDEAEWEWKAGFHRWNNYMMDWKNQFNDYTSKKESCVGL
Method in brief: (§1)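 Ellman method as for AChE, using butyrylcholinesterase with BTCI as substrate. Enzyme and compound preincubated 30 min at 37 °C in a CO2 incubator, then DTNB and BTCI added; absorbance read at 417 nm. Screening at 20 μM as % inhibition; IC50 for compounds exceeding 50% inhibition at 20 μM. Triplicate.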

[2] = molecular target: Amyloid-beta precursor protein (Homo sapiens) (UniProt P05067); assay: Inhibition of self-induced amyloid beta (1 to 42 residues) (unknown origin) aggregation at 20 uM incubated at 48 hrs by fluorimetry-based thioflavin T assay
Amyloid-beta precursor protein (Homo sapiens), sequence (P05067 whole entry, the tested form may be a part): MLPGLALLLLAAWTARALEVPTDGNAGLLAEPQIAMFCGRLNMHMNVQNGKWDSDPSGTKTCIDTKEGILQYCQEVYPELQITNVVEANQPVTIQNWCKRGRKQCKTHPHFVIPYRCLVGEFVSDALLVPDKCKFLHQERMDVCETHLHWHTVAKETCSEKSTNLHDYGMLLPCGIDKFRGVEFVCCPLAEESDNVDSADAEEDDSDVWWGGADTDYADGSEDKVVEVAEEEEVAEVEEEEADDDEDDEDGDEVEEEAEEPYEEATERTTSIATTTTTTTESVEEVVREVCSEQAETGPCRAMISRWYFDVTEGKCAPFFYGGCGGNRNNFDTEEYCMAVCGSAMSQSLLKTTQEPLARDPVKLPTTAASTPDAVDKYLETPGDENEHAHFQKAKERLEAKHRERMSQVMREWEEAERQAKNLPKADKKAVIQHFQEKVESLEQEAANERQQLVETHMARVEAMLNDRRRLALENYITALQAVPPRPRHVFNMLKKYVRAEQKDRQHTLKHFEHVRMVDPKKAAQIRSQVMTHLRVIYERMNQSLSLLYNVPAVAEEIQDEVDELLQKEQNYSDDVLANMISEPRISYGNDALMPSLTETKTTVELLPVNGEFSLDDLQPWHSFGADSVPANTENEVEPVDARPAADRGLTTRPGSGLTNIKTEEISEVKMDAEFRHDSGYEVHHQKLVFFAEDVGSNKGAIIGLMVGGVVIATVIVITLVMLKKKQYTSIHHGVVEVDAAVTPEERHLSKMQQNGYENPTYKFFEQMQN
Method in brief: (§2)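 Aβ1-42 pretreated with HFIP (1 mg mL−1) and dried, then incubated with compound (20 μM) at 37 °C for 24 h; an aliquot transferred and incubated further to 48 h. Glycine–NaOH buffer pH 8.0 with 5 μM ThT added; fluorescence read at 440–485 nm. % inhibition calculated against the Aβ-only control taken as 0%.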

[3] = molecular target: Amyloid-beta precursor protein (Homo sapiens) (UniProt P05067); assay: Inhibition of self-induced amyloid beta (1 to 42 residues) (unknown origin) aggregation at 20 uM incubated at 24 hrs by fluorimetry-based thioflavin T assay; method in brief: as §2
[4] = molecular target: T2, Amine oxidase [flavin-containing] B (Homo sapiens, UniProt P27338); assay: Inhibition of recombinant MAO-B (unknown origin) at 20 uM preincubated for 30 mins followed substrate addition by Amplex Red reagent based fluorescence analysis relative to control
T2 sequence (P27338 whole entry): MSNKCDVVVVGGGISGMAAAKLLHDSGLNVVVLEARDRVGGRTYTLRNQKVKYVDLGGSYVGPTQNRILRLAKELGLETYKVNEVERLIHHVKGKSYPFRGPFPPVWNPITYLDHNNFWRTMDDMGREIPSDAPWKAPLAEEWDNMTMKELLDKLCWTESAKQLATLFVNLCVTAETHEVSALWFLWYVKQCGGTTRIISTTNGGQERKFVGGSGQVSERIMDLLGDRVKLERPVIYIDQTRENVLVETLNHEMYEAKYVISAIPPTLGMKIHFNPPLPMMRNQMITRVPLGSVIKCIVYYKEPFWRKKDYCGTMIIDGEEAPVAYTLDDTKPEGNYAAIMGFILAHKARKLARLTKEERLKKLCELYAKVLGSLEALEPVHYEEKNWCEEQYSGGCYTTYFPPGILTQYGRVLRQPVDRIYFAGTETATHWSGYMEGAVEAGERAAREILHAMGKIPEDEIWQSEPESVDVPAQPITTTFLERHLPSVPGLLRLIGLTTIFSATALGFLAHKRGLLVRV
Method in brief: (§3)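 Recombinant MAO enzyme preincubated with compound 30 min at 37 °C; substrate, HRP and Amplex Red working solution then added; H2O2 formation read at 37 °C by fluorescence, ex 545/em 590 nm. Screening at 20 μM as % inhibition versus control; IC50 only for compounds above 50% inhibition at 20 μM; triplicate (n = 3).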

[5] = molecular target: T3, Amine oxidase [flavin-containing] A (Homo sapiens, UniProt P21397); assay: Inhibition of recombinant MAO-A (unknown origin) at 20 uM preincubated for 30 mins followed substrate addition by Amplex Red reagent based fluorescence analysis relative to control; method in brief: as §3
T3 sequence (P21397 whole entry): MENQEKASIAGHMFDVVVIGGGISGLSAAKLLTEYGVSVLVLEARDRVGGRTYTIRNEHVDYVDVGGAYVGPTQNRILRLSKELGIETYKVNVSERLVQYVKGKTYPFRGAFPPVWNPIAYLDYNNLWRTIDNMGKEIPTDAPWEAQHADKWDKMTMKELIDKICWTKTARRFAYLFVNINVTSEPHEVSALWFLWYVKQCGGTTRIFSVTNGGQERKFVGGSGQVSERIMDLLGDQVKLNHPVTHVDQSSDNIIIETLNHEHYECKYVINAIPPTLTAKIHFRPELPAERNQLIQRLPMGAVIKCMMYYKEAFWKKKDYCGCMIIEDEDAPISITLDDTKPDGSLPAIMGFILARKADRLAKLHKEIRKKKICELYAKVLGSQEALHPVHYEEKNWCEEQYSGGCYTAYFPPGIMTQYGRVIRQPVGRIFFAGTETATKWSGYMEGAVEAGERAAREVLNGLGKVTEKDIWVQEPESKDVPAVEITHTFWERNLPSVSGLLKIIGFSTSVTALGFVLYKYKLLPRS

[6] = system: SH-SY5Y; assay: Inhibition of ROS production in human SH-SY5Y cells assessed as intracellular ROS level at 25 uM incubated for 24 hrs by DCF-DA staining based fluorescence analysis relative to control; format: functional
Method in brief: (§4)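 Cultured SH-SY5Y cells exposed to compound (1, 5, 25 μM) for 24 h; intracellular ROS detected with DCF-DA, which is converted to fluorescent 2,7-DCF, read at ex 478/em 518 nm. Inhibition is expressed relative to control. Mean ± SD of triplicate or more independent experiments.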

[7] = molecular target: T2, Amine oxidase [flavin-containing] B; assay: Reversible inhibition of MAO-B (unknown origin) assessed as residual activity at 0.1 times IC50 incubated for 30 mins by dilution method relative to control; details: 0.5 h
[8] = system: SH-SY5Y; assay: Cytotoxicity against human SH-SY5Y cells assessed as cell viability at 25 uM by MTT assay relative to control; format: functional; details: read-out: Activity
Method in brief: (§5)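 SH-SY5Y cells (DMEM/F-12 with 10% FBS, 1% horse serum, 1% penicillin) preincubated 24 h with compound at 1, 5 or 25 μM; MTT converted to formazan, solubilised in DMSO, absorbance read at 595 nm; viability expressed as percentage of untreated control.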

[9] = system: SH-SY5Y; assay: Cytotoxicity against human SH-SY5Y cells assessed as cell viability at 1 uM by MTT assay relative to control; format: functional; details: read-out: Activity; method in brief: as §5
[10] = system: SH-SY5Y; assay: Neuroprotective activity against 6-OHDA-induced cytotoxicity in human SH-SY5Y cells assessed as cell viability at 25 uM incubated for 24 hrs followed by exposure to 6-OHDA by MTT assay relative to control; format: functional; details: read-out: Activity
Method in brief: (§6)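 SH-SY5Y cells treated with compound (1, 5, 25 μM) and challenged with 6-OHDA; cultured 24 h at 37 °C under humidified 5% CO2. Viability measured by MTT as formazan absorbance at 594 nm and expressed relative to control.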

[11] = system: SH-SY5Y; assay: Inhibition of ROS production in human SH-SY5Y cells assessed as intracellular ROS level at 1 uM incubated for 24 hrs by DCF-DA staining based fluorescence analysis relative to control; format: functional; method in brief: as §4
[12] = system: SH-SY5Y; assay: Cytotoxicity against human SH-SY5Y cells assessed as cell viability at 5 uM by MTT assay relative to control; format: functional; details: read-out: Activity; method in brief: as §5
[13] = system: SH-SY5Y; assay: Cytotoxicity against human SH-SY5Y cells assessed as reduction in cell viability at 1 to 25 uM by MTT assay; format: functional, cell-based; details: dose 1-25 µM; method in brief: as §5
[14] = molecular target: T4, Acetylcholinesterase (Homo sapiens, UniProt P22303); assay: Reversible inhibition of AChE (unknown origin) assessed as residual activity at 10 times IC50 incubated for 30 mins by dilution method relative to control
T4 sequence (P22303 whole entry): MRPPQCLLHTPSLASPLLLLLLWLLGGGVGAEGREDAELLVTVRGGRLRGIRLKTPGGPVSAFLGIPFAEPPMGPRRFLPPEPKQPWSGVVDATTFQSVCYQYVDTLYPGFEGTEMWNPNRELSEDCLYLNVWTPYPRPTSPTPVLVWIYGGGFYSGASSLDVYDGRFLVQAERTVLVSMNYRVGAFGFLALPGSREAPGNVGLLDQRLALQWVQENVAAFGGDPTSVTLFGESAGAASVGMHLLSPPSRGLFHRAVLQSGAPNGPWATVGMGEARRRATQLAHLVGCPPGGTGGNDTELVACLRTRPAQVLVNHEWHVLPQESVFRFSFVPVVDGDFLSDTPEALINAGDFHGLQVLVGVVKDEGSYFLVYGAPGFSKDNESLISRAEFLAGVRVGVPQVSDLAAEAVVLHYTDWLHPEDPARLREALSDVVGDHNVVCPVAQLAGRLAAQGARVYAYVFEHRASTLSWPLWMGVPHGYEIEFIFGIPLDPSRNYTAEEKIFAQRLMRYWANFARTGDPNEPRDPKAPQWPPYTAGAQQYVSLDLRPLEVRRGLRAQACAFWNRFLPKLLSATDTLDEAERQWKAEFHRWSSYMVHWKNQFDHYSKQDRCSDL
Method in brief: (§7)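 Samples then diluted 100-fold with substrate, giving final inhibitor levels of 0.1× and 1× IC50. Recovered activity measured relative to control; triplicate.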

[15] = system: SH-SY5Y; assay: Inhibition of ROS production in human SH-SY5Y cells assessed as intracellular ROS level at 5 uM incubated for 24 hrs by DCF-DA staining based fluorescence analysis relative to control; format: functional; method in brief: as §4
[16] = molecular target: T2, Amine oxidase [flavin-containing] B; assay: Reversible inhibition of MAO-B (unknown origin) assessed as residual activity at 10 times IC50 incubated for 30 mins by dilution method relative to control; details: 0.5 h
[17] = molecular target: T1, Cholinesterase; assay: Inhibition of recombinant BuChE (unknown origin) using BTCI as substrate preincubated for 30 mins followed by substrate addition by TECAN multiplate reader analysis; method in brief: as §1
[18] = molecular target: T2, Amine oxidase [flavin-containing] B; assay: Reversible inhibition of MAO-B (unknown origin) assessed as residual activity at 1 times IC50 incubated for 30 mins by dilution method relative to control; details: 0.5 h
[19] = molecular target: T4, Acetylcholinesterase; assay: Reversible inhibition of AChE (unknown origin) assessed as residual activity at 0.1 times IC50 incubated for 30 mins by dilution method relative to control; method in brief: as §7
[20] = molecular target: T2, Amine oxidase [flavin-containing] B; assay: Inhibition of recombinant MAO-B (unknown origin) preincubated for 30 mins followed substrate addition by Amplex Red reagent based fluorescence analysis
[21] = system: SH-SY5Y; assay: Neuroprotective activity against 6-OHDA-induced cytotoxicity in human SH-SY5Y cells assessed as cell viability at 1 uM incubated for 24 hrs followed by exposure to 6-OHDA by MTT assay relative to control; format: functional; details: read-out: Activity; method in brief: as §6
[22] = molecular target: T4, Acetylcholinesterase; assay: Reversible inhibition of AChE (unknown origin) assessed as residual activity at 100 times IC50 incubated for 30 mins by dilution method relative to control; method in brief: as §7
[23] = system: SH-SY5Y; assay: Neuroprotective activity against 6-OHDA-induced cytotoxicity in human SH-SY5Y cells assessed as cell viability at 5 uM incubated for 24 hrs followed by exposure to 6-OHDA by MTT assay relative to control; format: functional; details: read-out: Activity; method in brief: as §6
[24] = molecular target: T2, Amine oxidase [flavin-containing] B; assay: Reversible inhibition of MAO-B (unknown origin) assessed as residual activity at 100 times IC50 incubated for 30 mins by dilution method relative to control; details: 0.5 h
[25] = molecular target: T4, Acetylcholinesterase; assay: Reversible inhibition of AChE (unknown origin) assessed as residual activity at 1 times IC50 incubated for 30 mins by dilution method relative to control; method in brief: as §7

| Compound | inhibition [1] [%] | inhibition [2] [%] | inhibition [3] [%] | inhibition at 20 µM [4] [%] | other results |
| --- | --- | --- | --- | --- | --- |
| C#CCCCOc1c(CN2CCOCC2)cc(-c2cc(=O)c3ccccc3o2)cc1CN1CCOCC1 | 1 | 26.9 | 23.9 | 18.1 |  |
| C#CCCCOc1c(CN2CCCCC2)cc(-c2cc(=O)c3ccccc3o2)cc1CN1CCCCC1 | 13.7 | 18 | 12 | 19.7 |  |
| C#CCCCOc1c(CN2CCOCC2)cc(-c2cc(=O)c3ccccc3o2)cc1OC | 3.35 |  |  | 18.8 |  |
| C#CCCCOc1c(CN2CCN(Cc3ccccc3)CC2)cc(-c2cc(=O)c3ccccc3o2)cc1OC | 7.42 | 28.1 | 22.9 | 22.8 | inhibition at 20 µM [5]: 5.26% |
| C#CCOc1c(CN2CCCCC2)cc(-c2cc(=O)c3ccccc3o2)cc1OC | 89.9 | 28.5 | 22.4 | 50.8 | inhibition at 25 µM [6]: 47%; Activity [7]: 76.3%; viability at 25 µM [8]: 91.9%; viability at 1 µM [9]: 97.1%; viability at 25 µM [10]: 46.9%; inhibition at 1 µM [11]: 82.8%; viability at 5 µM [12]: 94.4%; Activity [13]: Not toxic; Activity [14]: 33.1%; inhibition at 5 µM [15]: 51%; Activity [16]: 32.6%; IC50 [17]: 1.95 µM; Activity [18]: 58.9%; Activity [19]: 71.3%; IC50 [20]: 19.6 µM; viability at 1 µM [21]: 51.9%; Activity [22]: 25.3%; viability at 5 µM [23]: 49.4%; Activity [24]: 14%; Activity [25]: 47.2% |
| C#CCOc1ccc(-c2cc(=O)c3ccccc3o2)cc1CN1CCOCC1 | 4.21 | 11.6 | 9 | 28.1 |  |
| C#CCCOc1c(CN2CCOCC2)cc(-c2cc(=O)c3ccccc3o2)cc1OCC | 4.42 | 23.7 | 24.6 | 6.89 |  |
| C#CCCOc1c(CN2CCOCC2)cc(-c2cc(=O)c3ccccc3o2)cc1OC | 3.11 |  |  | 26.6 | inhibition at 20 µM [5]: 7.98% |
| C#CCOc1c(CN2CCOCC2)cc(-c2cc(=O)c3ccccc3o2)cc1CN1CCOCC1 | 9.03 | 23.3 | 14.4 | 36.5 |  |
| C#CCCCOc1c(CN2CCCCC2)cc(-c2cc(=O)c3ccccc3o2)cc1OCC | 3.36 |  |  | 15.6 |  |
